Measured values taken from publication PMC2828537 (Pflugers Archiv : European journal of physiology, 2009).

Tests used:
Format in all cases: cell-based
[1] = molecular target: human TRPA1 Cys621Ser, Cys641Ser and Cys665Ser triple mutant (Homo sapiens, UniProt O75762, C621S/C641S/C665S); test: Currents of human TRPA1 triple cysteine mutant; conditions: HH, unpublished results
[2] = molecular target: T1, human TRPA1 endogenously expressed in WI-38 fibroblasts (Homo sapiens, UniProt O75762); test: Fluo4 [Ca2+]i assay in WI-38 fibroblasts
T1 sequence (O75762 whole entry): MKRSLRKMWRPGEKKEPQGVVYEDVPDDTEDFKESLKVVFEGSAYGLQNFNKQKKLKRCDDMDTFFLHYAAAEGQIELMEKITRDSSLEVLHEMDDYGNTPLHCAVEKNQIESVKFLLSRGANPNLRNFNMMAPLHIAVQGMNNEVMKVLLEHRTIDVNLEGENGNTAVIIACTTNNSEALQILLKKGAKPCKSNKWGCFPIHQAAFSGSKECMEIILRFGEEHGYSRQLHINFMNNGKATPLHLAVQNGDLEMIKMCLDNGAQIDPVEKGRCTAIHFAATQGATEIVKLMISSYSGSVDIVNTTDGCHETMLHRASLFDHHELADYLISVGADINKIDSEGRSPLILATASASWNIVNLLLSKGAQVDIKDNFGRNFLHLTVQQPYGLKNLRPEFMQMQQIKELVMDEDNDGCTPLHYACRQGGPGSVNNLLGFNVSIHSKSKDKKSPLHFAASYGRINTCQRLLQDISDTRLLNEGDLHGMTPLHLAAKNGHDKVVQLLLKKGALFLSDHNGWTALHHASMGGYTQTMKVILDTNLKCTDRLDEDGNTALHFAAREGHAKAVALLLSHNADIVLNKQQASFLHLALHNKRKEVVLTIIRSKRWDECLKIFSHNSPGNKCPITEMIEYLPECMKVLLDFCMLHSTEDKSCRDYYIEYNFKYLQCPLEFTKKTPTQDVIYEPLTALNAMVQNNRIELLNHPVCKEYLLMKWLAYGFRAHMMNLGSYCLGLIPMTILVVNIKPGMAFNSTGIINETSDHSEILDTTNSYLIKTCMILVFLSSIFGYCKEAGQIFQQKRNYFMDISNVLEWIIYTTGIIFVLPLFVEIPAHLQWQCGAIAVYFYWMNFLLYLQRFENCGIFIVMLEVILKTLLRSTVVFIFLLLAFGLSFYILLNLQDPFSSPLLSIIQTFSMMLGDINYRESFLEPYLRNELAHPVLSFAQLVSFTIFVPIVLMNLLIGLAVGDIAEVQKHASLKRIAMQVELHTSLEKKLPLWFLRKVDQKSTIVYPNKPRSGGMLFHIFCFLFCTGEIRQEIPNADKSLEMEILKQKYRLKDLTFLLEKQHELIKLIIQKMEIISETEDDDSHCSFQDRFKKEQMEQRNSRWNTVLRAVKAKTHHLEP

[3] = molecular target: rat TRPA1 (Rattus norvegicus, UniProt Q6RI86); test: Two-electrode voltage clamp of Xenopus oocytes expressing rat TRPA1; conditions: for response to FFA and AITC together, % of that evoked by FFA alone: 30 µM FFA + 3 µM AITC; for current stimulated by FFA and CA together, % of that evoked by FFA: 30 µM FFA + 3 µM CA; for current with FFA at 14°C, % of that evoked by the same concentration at 22°C / increase of FFA-activated current by raising bath Ca2+ to 10 mM / decrease of FFA-activated current amplitude in BAPTA-injected oocytes: 30 µM FFA; for decrease of FFA-activated current amplitude in BAPTA-injected oocytes / EC50: nominally Ca2+-free bath; for decrease of FFA-activated current amplitude in BAPTA-injected oocytes: BAPTA ~2.5 mM
rat TRPA1, sequence (Q6RI86 whole entry): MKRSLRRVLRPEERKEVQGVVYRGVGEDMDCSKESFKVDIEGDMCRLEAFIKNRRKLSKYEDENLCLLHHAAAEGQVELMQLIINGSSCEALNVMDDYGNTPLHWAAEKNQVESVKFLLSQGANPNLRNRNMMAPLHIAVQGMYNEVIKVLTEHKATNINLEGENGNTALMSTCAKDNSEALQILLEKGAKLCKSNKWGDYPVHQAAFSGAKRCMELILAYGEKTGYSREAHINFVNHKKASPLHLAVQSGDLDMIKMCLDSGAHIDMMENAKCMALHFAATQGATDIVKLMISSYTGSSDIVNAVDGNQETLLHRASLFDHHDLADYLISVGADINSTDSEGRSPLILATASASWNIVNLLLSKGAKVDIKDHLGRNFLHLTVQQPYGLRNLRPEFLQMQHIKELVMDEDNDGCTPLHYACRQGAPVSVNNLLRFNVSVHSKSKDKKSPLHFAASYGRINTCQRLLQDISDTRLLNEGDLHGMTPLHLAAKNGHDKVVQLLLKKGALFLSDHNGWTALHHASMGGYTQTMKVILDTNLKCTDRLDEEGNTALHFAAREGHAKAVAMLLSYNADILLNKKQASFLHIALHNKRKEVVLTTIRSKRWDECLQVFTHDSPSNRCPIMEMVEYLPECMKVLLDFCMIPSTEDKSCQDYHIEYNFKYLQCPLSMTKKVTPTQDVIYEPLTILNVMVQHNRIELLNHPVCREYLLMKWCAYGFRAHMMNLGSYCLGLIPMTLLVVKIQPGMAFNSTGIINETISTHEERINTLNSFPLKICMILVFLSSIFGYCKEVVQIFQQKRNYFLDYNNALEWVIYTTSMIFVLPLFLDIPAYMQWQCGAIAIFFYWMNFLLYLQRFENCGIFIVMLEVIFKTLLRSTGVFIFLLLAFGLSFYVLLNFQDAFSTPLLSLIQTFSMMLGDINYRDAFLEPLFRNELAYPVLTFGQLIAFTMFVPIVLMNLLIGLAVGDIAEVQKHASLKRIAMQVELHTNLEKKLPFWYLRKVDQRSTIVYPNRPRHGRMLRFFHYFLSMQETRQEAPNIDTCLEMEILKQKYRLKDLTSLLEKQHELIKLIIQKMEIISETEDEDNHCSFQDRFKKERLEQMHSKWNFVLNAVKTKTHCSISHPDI

[4] = molecular target: T1, human TRPA1 endogenously expressed in WI-38 fibroblasts; test: Whole-cell recordings of WI-38 cells
In short: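 WI-38 cells grown in MEM with 10% heat-inactivated FBS and penicillin/streptomycin at 37°C, 5% CO₂. Cells were detached with 0.05% trypsin plus 0.53 mM EDTA in Ca²⁺/Mg²⁺-free HBSS for 5–10 min, held at 37°C, then settled on polyornithine-coated coverslips for 3–5 min before perfusion. Whole-cell voltage clamp was sampled at 5 kHz, with 100 ms ramps from −100 to +100 mV (holding −60 mV) applied every 0.5 s.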

[5] = molecular target: T2, murine TRPV1 (Mus musculus, UniProt Q704Y3); test: Two-electrode voltage clamp of Xenopus oocytes expressing murine TRPV1; conditions: 100 µM FFA with 100 µM 2APB
T2 sequence (Q704Y3 whole entry): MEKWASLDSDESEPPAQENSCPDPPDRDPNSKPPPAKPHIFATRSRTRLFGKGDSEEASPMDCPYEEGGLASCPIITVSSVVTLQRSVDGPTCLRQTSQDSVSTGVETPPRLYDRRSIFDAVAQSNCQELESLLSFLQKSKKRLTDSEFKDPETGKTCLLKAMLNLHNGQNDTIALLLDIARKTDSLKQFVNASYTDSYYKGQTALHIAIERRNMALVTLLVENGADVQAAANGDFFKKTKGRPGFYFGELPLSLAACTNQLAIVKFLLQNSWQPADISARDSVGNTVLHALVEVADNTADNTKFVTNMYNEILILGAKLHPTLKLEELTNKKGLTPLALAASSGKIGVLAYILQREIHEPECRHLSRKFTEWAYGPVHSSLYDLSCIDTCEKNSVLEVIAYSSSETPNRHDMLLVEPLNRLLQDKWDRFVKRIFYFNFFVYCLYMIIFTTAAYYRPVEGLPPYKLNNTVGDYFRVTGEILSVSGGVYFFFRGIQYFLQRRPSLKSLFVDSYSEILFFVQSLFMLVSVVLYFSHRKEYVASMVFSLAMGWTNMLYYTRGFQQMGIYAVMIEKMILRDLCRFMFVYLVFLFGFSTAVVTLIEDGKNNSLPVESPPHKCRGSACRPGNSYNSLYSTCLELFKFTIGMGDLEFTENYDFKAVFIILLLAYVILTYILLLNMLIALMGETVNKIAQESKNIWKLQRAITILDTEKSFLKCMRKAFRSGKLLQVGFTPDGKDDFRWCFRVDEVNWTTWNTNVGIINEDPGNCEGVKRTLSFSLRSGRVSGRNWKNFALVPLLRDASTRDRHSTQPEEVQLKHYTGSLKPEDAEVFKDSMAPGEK
In short: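 Collagenase-defolliculated Xenopus oocytes (>1.5 mm) were injected with 5 ng cRNA and kept 2–5 days at 19°C in ND96. Two-electrode clamp used a nominally Ca²⁺-free bath (pH 7.4), holding −20 mV, a 20 ms step to −100 mV, then a 200 ms ramp to +100 mV each second, at 22°C.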

[6] = molecular target: T2, murine TRPV1; test: Fura2 Ca2+ imaging of HEK293 cells transiently expressing TRPV1
In short: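 Murine TRPV1 (pIRES2EGFP) was transiently expressed in HEK293 cells, which were seeded on polyornithine coverslips one day after transfection. After 16 hrs, cells were loaded with 2 µM Fura2-AM plus 0.05% Pluronic F-127 (60 min, 37°C). Transfected cells were identified by GFP (470 nm). Imaging used 340/380 nm excitation and 510 nm emission at 22°C. Capsaicin and test compound were perfused at final concentration. Maximal Fura2 ratio change reported, n = 3.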

[7] = molecular target: T3, murine TRPV3 (Mus musculus, UniProt Q8K424); test: Fluo4 [Ca2+]i assay in stable HEK293 TRPV3 cell line
T3 sequence (Q8K424 1-791): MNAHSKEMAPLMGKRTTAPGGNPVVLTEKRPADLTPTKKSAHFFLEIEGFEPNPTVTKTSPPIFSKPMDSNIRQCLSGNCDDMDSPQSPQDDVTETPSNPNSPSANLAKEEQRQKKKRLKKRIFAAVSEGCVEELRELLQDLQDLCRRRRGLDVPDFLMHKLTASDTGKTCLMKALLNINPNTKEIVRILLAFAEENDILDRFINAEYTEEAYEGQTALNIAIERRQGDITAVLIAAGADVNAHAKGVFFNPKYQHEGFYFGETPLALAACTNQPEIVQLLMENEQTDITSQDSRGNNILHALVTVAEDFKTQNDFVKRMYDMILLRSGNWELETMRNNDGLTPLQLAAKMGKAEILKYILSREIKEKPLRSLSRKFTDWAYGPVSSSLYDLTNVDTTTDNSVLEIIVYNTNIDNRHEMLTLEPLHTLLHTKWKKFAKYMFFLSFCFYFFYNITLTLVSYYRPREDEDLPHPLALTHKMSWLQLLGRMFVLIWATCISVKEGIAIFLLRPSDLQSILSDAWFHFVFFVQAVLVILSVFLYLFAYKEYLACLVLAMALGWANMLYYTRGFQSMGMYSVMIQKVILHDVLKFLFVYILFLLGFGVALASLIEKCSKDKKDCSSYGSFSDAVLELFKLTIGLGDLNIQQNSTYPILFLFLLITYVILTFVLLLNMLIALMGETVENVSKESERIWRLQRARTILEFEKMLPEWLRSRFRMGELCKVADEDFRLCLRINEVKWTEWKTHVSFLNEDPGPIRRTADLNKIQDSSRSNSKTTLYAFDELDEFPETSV
In short: (§1)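 Stable HEK293 lines expressing murine TRPV3 (clonal) or TRPM8 (polyclonal), selected with 400 µg/ml G418. Seeded at ~100,000 cells/well on polyornithine-treated wells and grown 14–18 hrs. Loaded with 2 µM Fluo4-AM plus 0.05% Pluronic F-127 in ECS (pH 7.4) for 60 min at 37°C, with 2 mM probenecid throughout. Test compound and channel agonist added robotically. Fluorescence read at ex 494/em 525 nm, 0.67 Hz, 20–25°C. Maximal fluorescence change reported, n = 3.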

[8] = molecular target: human TRPA1 (Homo sapiens, UniProt O75762); test: Fluo4 [Ca2+]i assay in HEK-A1 cells
human TRPA1, sequence (O75762 whole entry): as the sequence (O75762 whole entry) above

[9] = molecular target: murine TRPM8 (Mus musculus, UniProt Q8R4D5); test: Fluo4 [Ca2+]i assay in stable HEK293 TRPM8 cell line
murine TRPM8, sequence (Q8R4D5 whole entry): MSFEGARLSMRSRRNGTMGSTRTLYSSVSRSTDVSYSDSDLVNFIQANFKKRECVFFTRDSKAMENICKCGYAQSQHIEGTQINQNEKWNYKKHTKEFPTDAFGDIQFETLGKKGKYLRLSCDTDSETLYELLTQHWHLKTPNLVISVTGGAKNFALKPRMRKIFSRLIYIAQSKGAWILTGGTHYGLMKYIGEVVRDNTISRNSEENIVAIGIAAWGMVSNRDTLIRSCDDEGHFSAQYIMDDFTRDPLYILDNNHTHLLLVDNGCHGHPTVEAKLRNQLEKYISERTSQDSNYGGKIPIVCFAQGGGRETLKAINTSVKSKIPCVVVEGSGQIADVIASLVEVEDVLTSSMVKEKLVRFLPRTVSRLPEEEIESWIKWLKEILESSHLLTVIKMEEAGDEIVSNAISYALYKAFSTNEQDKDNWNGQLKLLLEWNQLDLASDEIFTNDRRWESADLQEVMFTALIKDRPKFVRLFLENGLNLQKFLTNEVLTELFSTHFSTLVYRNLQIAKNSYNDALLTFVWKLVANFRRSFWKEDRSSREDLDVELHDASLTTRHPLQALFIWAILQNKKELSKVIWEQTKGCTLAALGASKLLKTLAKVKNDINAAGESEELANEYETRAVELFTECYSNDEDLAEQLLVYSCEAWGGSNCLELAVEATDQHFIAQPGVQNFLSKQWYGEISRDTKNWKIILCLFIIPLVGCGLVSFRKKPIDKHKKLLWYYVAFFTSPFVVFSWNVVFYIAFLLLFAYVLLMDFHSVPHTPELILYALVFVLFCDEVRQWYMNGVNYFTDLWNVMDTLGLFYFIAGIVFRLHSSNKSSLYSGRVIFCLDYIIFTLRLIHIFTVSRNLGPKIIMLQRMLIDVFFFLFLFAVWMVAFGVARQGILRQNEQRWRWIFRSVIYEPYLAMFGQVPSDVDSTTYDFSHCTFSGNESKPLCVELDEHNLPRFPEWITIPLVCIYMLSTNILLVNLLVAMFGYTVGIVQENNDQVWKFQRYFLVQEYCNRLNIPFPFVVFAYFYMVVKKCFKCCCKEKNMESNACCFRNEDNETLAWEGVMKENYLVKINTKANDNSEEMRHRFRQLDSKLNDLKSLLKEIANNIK
In short: as §1

[10] = test system: HEK293 cells; test: Fluo4 [Ca2+]i assay in parental HEK293 cells; conditions: 300 µM
In short: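 Wild-type HEK293 cells in DMEM (4.5 mg/ml glucose, 10% heat-inactivated FBS, penicillin/streptomycin), plated on polyornithine-treated wells for 14–18 hrs. Loaded with Fluo4-AM (2 µM, 60 min, 37°C) in ECS with 2 mM probenecid, then washed. Test compound was given robotically at 300 µM final. Fluorescence was read on a plate reader at ex 494/em 525 nm, 0.67 Hz, 20–25°C.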

[11] = high concentrations of FFA (30 to 300 µM)

human TRPA1 Cys621Ser, Cys641Ser and Cys665Ser triple mutant, sequence (O75762 whole entry C621S/C641S/C665S): as the sequence (O75762 whole entry) above, with C621S, C641S, C665S counted along it

Compound: O=C(O)c1ccccc1Nc1cccc(C(F)(F)F)c1 [FFA, flufenamic acid]
- concentration-response curve in triple cysteine mutant [1]: right-shifted
- agonist effect on Fluo4 fluorescence ([Ca2+]i) in WI-38 cells ([2]; 300 µM): increased the Fluo4 fluorescence
- nH (Hill coefficient) ([2]; WI-38 cells): 1.3 ± 0.2
- threshold of activation [3]: about 10 µM
- response to FFA and AITC together, % of that evoked by FFA alone ([3]; +100 mV): 300 ± 52%
- response to FFA and AITC together, % of that evoked by FFA alone ([3]; −100 mV): 350 ± 62%
- current stimulated by FFA and CA together, % of that evoked by FFA ([3]; +100 mV): 223 ± 25%
- current stimulated by FFA and CA together, % of that evoked by FFA ([3]; −100 mV): 234 ± 43%
- current with FFA at 14°C, % of that evoked by the same concentration at 22°C ([3]; +100 mV): 226 ± 86%
- current with FFA at 14°C, % of that evoked by the same concentration at 22°C ([3]; −100 mV): 315 ± 85%
- increase of FFA-activated current by raising bath Ca2+ to 10 mM ([3]; +100 mV): 240 ± 39%
- decrease of FFA-activated current amplitude in BAPTA-injected oocytes ([3]; +100 mV): ~ 44%
- decrease of FFA-activated current amplitude in BAPTA-injected oocytes ([3]; −100 mV): ~ 33%
- increase of FFA-activated current by raising bath Ca2+ to 10 mM ([3]; −100 mV): 309 ± 49%
- Hill co-efficient at +100 mV ([3]; +100 mV): 2.2 ± 0.2
- EC50 ([3]; EC50 for current activation at +100 mV, +100 mV): 78 ± 4 µM
- EC50 ([3]; EC50 for current activation at −100 mV, −100 mV): 147 ± 4 µM
- Hill co-efficient at −100 mV ([3]; −100 mV): 2.2 ± 0.1
- Hill co-efficient at +100 mV ([4]; +100 mV): 1.7 ± 0.2
- EC50 ([4]; EC50 for FFA-evoked whole-cell currents at +100 mV, +100 mV): 44 ± 11 µM
- EC50 ([4]; EC50 for FFA-evoked whole-cell currents at −100 mV, −100 mV): 55 ± 4 µM
- Hill co-efficient at −100 mV ([4]; −100 mV): 2.4 ± 0.1
- suppression of 2APB-activated current ([5]; +100 mV): 57%
- suppression of 2APB-activated current ([5]; −100 mV): 75%
- increase in Fura2 ratio upon application ([6]; FFA from 3.7 to 100 µM): no significant increase
- effect on [Ca2+]i increase elicited by the channel's agonist [6, 11]: inhibited
- increase in Fluo4 fluorescence upon application ([7]; FFA from 3.7 to 100 µM): no significant increase
- effect on [Ca2+]i increase elicited by the channel's agonist [7, 11]: inhibited
- EC50 [8]: 57 ± 5 µM
- nH (Hill coefficient) ([8]; HEK-A1 cells): 1.6 ± 0.1
- Fluo4 fluorescence change ([9]; 300 µM FFA): slow fluorescence increase
- increase in Fluo4 fluorescence upon application ([9]; FFA from 3.7 to 100 µM): no significant increase
- effect on [Ca2+]i increase elicited by the channel's agonist [9, 11]: inhibited
- effect on Fluo4 fluorescence in HEK293 cells [10]: little effect
